ChEMBL document CHEMBL1131460, “2-substituted (2SR)-2-amino-2-((1SR,2SR)-2-carboxycycloprop-1-yl)glycines as potent and selective antagonists of group II metabotropic glutamate receptors. 2. Effects of aromatic substitution, pharmacological characterization, and bioavailability” (J Med Chem, 1998)

Legend:
[1] = Binding affinity for Group II Metabotropic glutamate receptor was measured using [3H]glutamate in rat forebrain membranes; assay type: cell membranes, Membrane
Procedure, shortened: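 ACPD-sensitive [³H]glutamate binding to group II mGluRs in rat forebrain membranes, reported as IC50. Most values are single-point determinations; others are averages of two or three determinations. Values in parentheses are percent radioligand displacement at 1 μM.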

[2] = target: T1, Metabotropic glutamate receptor 3 (Homo sapiens, UniProt Q14832); assay: Compound was tested its ability to block 1S,3R-ACPD-induced inhibition of forskolin stimulated cyclic-AMP in RGT cells transfected with human Metabotropic glutamate receptor 3; Agonist; assay type: functional, cell-based
Procedure, shortened: (§1)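 RGT cells transfected with human mGluR2 or mGluR3 were used. Forskolin-stimulated cyclic AMP was inhibited by (1S,3R)-ACPD, and compounds were tested for antagonism of this inhibition, giving IC50.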

[3] = target: T2, Metabotropic glutamate receptor 2 (Homo sapiens, UniProt Q14416); assay: Compound was tested its ability to block 1S,3R-ACPD-induced inhibition of forskolin stimulated cyclic-AMP in RGT cells transfected with human Metabotropic glutamate receptor 2; Agonist; assay type: functional, cell-based; procedure, shortened: as §1
[4] = target: T1, Metabotropic glutamate receptor 3; assay: Effect on 1S,3R-ACPD-induced inhibition of forskolin stimulated cyclic-AMP in RGT cells expressing human Metabotropic glutamate receptor 3; assay type: functional, cell-based
[5] = target: T2, Metabotropic glutamate receptor 2; assay: Effect on 1S,3R-ACPD-induced inhibition of forskolin stimulated cyclic-AMP in RGT cells expressing human Metabotropic glutamate receptor 2; assay type: functional, cell-based

T2 sequence (Q14416 whole entry): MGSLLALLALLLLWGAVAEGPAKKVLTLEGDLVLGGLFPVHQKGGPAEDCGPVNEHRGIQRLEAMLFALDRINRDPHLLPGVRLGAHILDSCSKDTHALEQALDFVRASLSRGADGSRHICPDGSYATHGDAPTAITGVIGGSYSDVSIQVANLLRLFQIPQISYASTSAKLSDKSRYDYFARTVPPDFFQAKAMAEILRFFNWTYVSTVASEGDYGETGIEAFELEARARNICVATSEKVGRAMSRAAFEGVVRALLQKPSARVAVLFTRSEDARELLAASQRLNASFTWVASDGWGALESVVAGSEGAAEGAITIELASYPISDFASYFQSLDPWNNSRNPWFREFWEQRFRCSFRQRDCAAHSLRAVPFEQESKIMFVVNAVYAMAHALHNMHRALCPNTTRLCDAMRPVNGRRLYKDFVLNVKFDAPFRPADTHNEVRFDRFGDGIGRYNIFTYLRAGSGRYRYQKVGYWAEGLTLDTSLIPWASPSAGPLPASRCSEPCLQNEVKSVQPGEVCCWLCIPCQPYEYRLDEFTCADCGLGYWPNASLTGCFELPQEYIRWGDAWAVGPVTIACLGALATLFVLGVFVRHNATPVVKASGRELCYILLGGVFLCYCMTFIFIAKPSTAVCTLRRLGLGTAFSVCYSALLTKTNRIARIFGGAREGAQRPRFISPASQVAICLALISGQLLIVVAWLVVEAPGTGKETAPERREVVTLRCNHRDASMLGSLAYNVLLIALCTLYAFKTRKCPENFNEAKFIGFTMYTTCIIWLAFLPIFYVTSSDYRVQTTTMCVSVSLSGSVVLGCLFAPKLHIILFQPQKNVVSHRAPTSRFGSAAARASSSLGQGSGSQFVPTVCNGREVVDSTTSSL
T1 sequence (Q14832 whole entry): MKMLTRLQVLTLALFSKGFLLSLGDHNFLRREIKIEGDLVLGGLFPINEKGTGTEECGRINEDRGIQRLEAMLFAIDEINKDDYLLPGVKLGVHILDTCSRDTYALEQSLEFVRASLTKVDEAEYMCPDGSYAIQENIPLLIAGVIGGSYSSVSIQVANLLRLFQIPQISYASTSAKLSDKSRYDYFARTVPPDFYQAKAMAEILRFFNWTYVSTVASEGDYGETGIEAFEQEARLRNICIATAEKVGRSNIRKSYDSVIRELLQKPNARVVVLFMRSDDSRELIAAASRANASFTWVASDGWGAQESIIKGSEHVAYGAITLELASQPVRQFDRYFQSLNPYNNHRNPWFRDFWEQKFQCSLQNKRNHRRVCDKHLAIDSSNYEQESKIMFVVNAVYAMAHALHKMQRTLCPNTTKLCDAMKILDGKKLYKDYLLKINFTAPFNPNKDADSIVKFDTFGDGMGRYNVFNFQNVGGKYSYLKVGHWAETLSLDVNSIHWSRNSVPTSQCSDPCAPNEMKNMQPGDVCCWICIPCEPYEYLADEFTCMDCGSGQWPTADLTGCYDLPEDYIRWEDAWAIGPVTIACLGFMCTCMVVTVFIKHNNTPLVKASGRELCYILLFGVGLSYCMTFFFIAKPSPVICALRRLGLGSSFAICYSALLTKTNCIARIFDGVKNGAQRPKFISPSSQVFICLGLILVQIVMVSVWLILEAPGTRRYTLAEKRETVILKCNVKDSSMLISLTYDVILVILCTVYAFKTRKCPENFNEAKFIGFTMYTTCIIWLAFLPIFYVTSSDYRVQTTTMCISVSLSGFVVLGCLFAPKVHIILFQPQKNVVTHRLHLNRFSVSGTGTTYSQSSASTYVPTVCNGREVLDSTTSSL

Structure (SMILES)	IC50 [1] [nM]	other results
N[C@@](CCc1ccccc1C(F)(F)F)(C(=O)O)C1C[C@@H]1C(=O)O (some centres undefined)	480	–
NC(CC(c1ccccc1)c1ccccc1)(C(=O)O)[C@@H]1C[C@H]1C(=O)O (single isomer, unassigned)	–	Displacement ([1]; Membrane): 0%
COc1ccccc1CC[C@](N)(C(=O)O)C1C[C@@H]1C(=O)O (some centres undefined)	170	–
N[C@](CC1c2ccccc2Oc2ccccc21)(C(=O)O)C1C[C@H]1C(=O)O (stereo in doubt; 173)	860	–
N[C@@H](C(=O)O)C1C[C@@H]1C(=O)O (some centres undefined)	470	IC50 [2]: Agonist; IC50 [3]: Agonist
N[C@@](CCc1cc(F)ccc1F)(C(=O)O)C1C[C@@H]1C(=O)O (some centres undefined)	290	–
Cc1ccccc1CC[C@](N)(C(=O)O)C1C[C@@H]1C(=O)O (some centres undefined)	570	–
N[C@](CC1c2ccccc2Oc2ccccc21)(C(=O)O)C1C[C@H]1C(=O)O (stereo in doubt; 174)	4200	–
CS(=O)(=O)c1cccc(CC[C@](N)(C(=O)O)C2C[C@@H]2C(=O)O)c1 (some centres undefined) [listing 2 of 2 here]	2400	–
N[C@@](CCc1ccc(Cl)cc1)(C(=O)O)C1C[C@@H]1C(=O)O (some centres undefined)	410	–
N[C@@](CCc1ccc(Cl)cc1Cl)(C(=O)O)C1C[C@@H]1C(=O)O (some centres undefined)	220	–
N[C@@](CC(c1ccccc1)c1ccccc1)(C(=O)O)[C@H]1C[C@@H]1C(=O)O	2000	–
N[C@@](CCc1ccc(C(=O)O)cc1)(C(=O)O)C1C[C@@H]1C(=O)O (some centres undefined)	370	–
CCCc1cccc(CC[C@](N)(C(=O)O)C2C[C@@H]2C(=O)O)c1 (some centres undefined)	570	–
N[C@@](CCc1cccc(C2CCCC2)c1)(C(=O)O)C1C[C@@H]1C(=O)O (some centres undefined)	> 10000	–
N[C@@](CCc1ccc(O)cc1)(C(=O)O)C1C[C@@H]1C(=O)O (some centres undefined)	300	–
NC(CCc1ccccc1)(C(=O)O)[C@H]1C[C@@H]1C(=O)O (some centres undefined)	320	–
Nc1cccc(CC[C@](N)(C(=O)O)C2C[C@@H]2C(=O)O)c1 (some centres undefined)	–	IC50 [4]: 200 nM; IC50 [5]: 3100 nM
N[C@@](CCc1cccc(O)c1)(C(=O)O)C1C[C@@H]1C(=O)O (some centres undefined)	150	IC50 [4]: 260 nM; IC50 [5]: 1000 nM

Structure (SMILES)	IC50 [1] [nM]	other results
N[C@@](CCc1cccc(Oc2ccccc2)c1)(C(=O)O)C1C[C@@H]1C(=O)O (some centres undefined)	220	–
N[C@@](CCc1c(Cl)cccc1Cl)(C(=O)O)C1C[C@@H]1C(=O)O (some centres undefined)	710	–
COc1ccc(CC[C@](N)(C(=O)O)C2C[C@@H]2C(=O)O)cc1OC (some centres undefined)	460	–
N[C@@](CCc1ccccc1Cl)(C(=O)O)C1C[C@@H]1C(=O)O (some centres undefined)	260	–
COc1ccc(OC)c(CC[C@](N)(C(=O)O)C2C[C@@H]2C(=O)O)c1 (some centres undefined)	170	–
CC(C)(C)c1cccc(CC[C@](N)(C(=O)O)C2C[C@@H]2C(=O)O)c1 (some centres undefined)	> 10000	–
N[C@@](CCc1ccc(Br)cc1)(C(=O)O)C1C[C@@H]1C(=O)O (some centres undefined)	680	–
N[C@@](CCc1ccccc1O)(C(=O)O)C1C[C@@H]1C(=O)O (some centres undefined)	220	–
N[C@@](CCc1ccccc1Oc1ccccc1)(C(=O)O)C1C[C@@H]1C(=O)O (some centres undefined)	360	–
CSc1cccc(CC[C@](N)(C(=O)O)C2C[C@@H]2C(=O)O)c1 (some centres undefined)	410	–
N[C@@](CCc1c(F)c(F)c(F)c(F)c1F)(C(=O)O)C1C[C@@H]1C(=O)O (some centres undefined)	370	–
COc1ccc(CC[C@](N)(C(=O)O)C2C[C@@H]2C(=O)O)cc1 (some centres undefined)	1400	–
N[C@@](CC1c2ccccc2Oc2ccccc21)(C(=O)O)[C@H]1C[C@@H]1C(=O)O	530	–
Cc1ccc(CC[C@](N)(C(=O)O)C2C[C@@H]2C(=O)O)cc1 (some centres undefined)	590	–
N[C@@](CCc1ccccc1F)(C(=O)O)C1C[C@@H]1C(=O)O (some centres undefined)	310	–
N[C@@](CCc1cccc(F)c1)(C(=O)O)C1C[C@@H]1C(=O)O (some centres undefined)	160	–
N[C@@](CCc1ccc(-c2ccccc2)cc1)(C(=O)O)C1C[C@@H]1C(=O)O (some centres undefined)	1500	–
COc1cccc(CC[C@](N)(C(=O)O)C2C[C@@H]2C(=O)O)c1OC (some centres undefined)	4900	–
N[C@@](CCc1cccc(-c2ccccc2)c1)(C(=O)O)C1C[C@@H]1C(=O)O (some centres undefined)	510	–

More lines, in order of falling IC50 [1], values ahead:

IC50 [1] [nM]	Structure (SMILES)	other results
140	N[C@@](CCc1cccc(C(F)(F)F)c1)(C(=O)O)C1C[C@@H]1C(=O)O (some centres undefined)	IC50 [4]: 420 nM; IC50 [5]: 220 nM
130	N[C@@](CCc1cccc(F)c1F)(C(=O)O)C1C[C@@H]1C(=O)O (some centres undefined)	–
110	CS(=O)(=O)c1cccc(CC[C@](N)(C(=O)O)C2C[C@@H]2C(=O)O)c1 (some centres undefined) [listing 1 of 2 here]	IC50 [4]: 180 nM; IC50 [5]: 190 nM
110	COc1cc(CC[C@](N)(C(=O)O)C2C[C@@H]2C(=O)O)cc(OC)c1 (some centres undefined)	–
100	N[C@@](CCc1cccc(Cl)c1)(C(=O)O)C1C[C@@H]1C(=O)O (some centres undefined)	IC50 [4]: 180 nM; IC50 [5]: 180 nM
94	COc1cccc(CC[C@](N)(C(=O)O)C2C[C@@H]2C(=O)O)c1 (some centres undefined)	IC50 [4]: 160 nM; IC50 [5]: 430 nM
89	Cc1cccc(CC[C@](N)(C(=O)O)C2C[C@@H]2C(=O)O)c1 (stereo in doubt; 104)	–
77	NC(CCc1cccc(C(=O)O)c1)(C(=O)O)[C@H]1C[C@@H]1C(=O)O (some centres undefined)	IC50 [4]: 80 nM; IC50 [5]: 1800 nM
69	N[C@@](CCc1cccc(Br)c1)(C(=O)O)C1C[C@@H]1C(=O)O (some centres undefined)	–
67	N[C@@](CCc1ccc(Cl)c(Cl)c1)(C(=O)O)C1C[C@@H]1C(=O)O (some centres undefined)	–
63	N[C@@](CCc1ccc(F)cc1F)(C(=O)O)C1C[C@@H]1C(=O)O (some centres undefined)	–
35	N[C@](CC(c1ccccc1)c1ccccc1)(C(=O)O)[C@H]1C[C@@H]1C(=O)O	IC50 [4]: 170 nM; IC50 [5]: 220 nM
34	N[C@@](CCc1ccc(F)c(F)c1)(C(=O)O)C1C[C@@H]1C(=O)O (some centres undefined)	–
29	N[C@@](CCc1cc(Cl)cc(Cl)c1)(C(=O)O)C1C[C@@H]1C(=O)O (some centres undefined)	–
22	N[C@@](CCc1ccc(F)cc1)(C(=O)O)C1C[C@@H]1C(=O)O (some centres undefined)	IC50 [4]: 210 nM; IC50 [5]: 180 nM
21	N[C@@](CCc1cc(F)cc(F)c1)(C(=O)O)C1C[C@@H]1C(=O)O (some centres undefined)	–
12	Cc1cccc(CC[C@](N)(C(=O)O)C2C[C@@H]2C(=O)O)c1 (stereo in doubt; 180)	–
